# Assay outcomes from PubChem BioAssay.
# NR2E3 ag-1: agonists of human NR2E3 nuclear receptor | Q9Y5X4 | CHO-S Gal4-NCOR/VP16-NR2E3 two-hybrid, luciferase | inhibition of corepressor binding, % at 3.98 µM | 360,000 tested, 0.35% active | AID 602229;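 active = inhibition above the mean of all tested compounds plus 3 SD, cut at about 70% in these data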;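 also: 0% = DMSO with NR2E3 transfected cells and 100% = cells lacking NR2E3 construct; higher means lower luciferase signal from less NR2E3 corepressor binding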
# COUP-TFII inh: blocks human COUP-TFII nuclear receptor; inhibition, % at 8.6 µM; HEK293T NGFI-A luciferase reporter, luminescence; P24468; 370,000 tested, 0.7% active; AID 686940;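 active = inhibition above a per-plate cutoff, mean inhibition of test wells between control levels plus 3 SD, cut at about 38% in these data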;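 also: cells cotransfected with COUP-TFII expression vector driving the NGFI-A reporter; 0% = median of COUP-TF2 test wells and 100% = reporter-only cells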
# CHT inh: human CHT choline transport inhibition | Q9GZV3 | CHT-expressing cells, membrane potential dye, choline response; stronger effect = lower value | B-score at 10 µM | 310,000 tested, 0.86% active | AID 488975;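 active = B-score over 3 SD under the library average, and starting fluorescence ratio not unusually high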;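 also: choline stimulus applied at its EC90 after an EC20 pre-addition; B-score computed on integrated fluorescence ratio after choline addition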
# Target sequence (Q9GZV3 whole entry, looked up): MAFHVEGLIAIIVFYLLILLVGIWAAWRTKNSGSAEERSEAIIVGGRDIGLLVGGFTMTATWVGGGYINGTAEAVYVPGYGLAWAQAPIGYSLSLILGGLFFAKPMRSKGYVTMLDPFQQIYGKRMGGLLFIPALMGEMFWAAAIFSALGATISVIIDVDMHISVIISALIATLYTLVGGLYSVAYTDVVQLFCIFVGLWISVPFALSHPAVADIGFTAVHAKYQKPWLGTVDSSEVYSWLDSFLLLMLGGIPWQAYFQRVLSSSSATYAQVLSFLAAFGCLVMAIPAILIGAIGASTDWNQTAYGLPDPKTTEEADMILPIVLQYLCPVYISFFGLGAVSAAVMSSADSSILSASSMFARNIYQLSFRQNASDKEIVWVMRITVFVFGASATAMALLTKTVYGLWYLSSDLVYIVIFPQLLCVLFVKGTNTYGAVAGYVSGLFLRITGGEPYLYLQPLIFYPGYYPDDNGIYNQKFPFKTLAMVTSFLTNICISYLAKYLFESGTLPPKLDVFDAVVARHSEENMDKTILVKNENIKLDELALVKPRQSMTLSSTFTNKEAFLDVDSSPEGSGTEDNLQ
# NR2E3 ag-2: NR2E3 (human) agonism; 320,000 tested, 0.12% active; AID 2300; Q9Y5X4; GST-NR2E3/biotin-RetCOR TR-FRET, 1536-well; inhibition of corepressor binding, % at 4.78 µM;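 active = percent inhibition above the cutoff of mean plus 3 SD of all tested compounds, set per screening campaign, cut at about 20% in these data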;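 also: 0% = DMSO wells and 100% = biotin wells as full block of FRET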
#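 Material: NR2E3–RetCOR corepressor complex / Incubation: Compound–protein incubation for 5 h at 4 °C / Dosing: compound at 4.8 µM, single dose / Detection: time-resolved FRET / Benchmarks: high control biotin, low control 0.6% DMSO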
# GalR3 antag: blocks the human galanin receptor 3. O60755. HEK293 GalR3-CNG cAMP membrane potential fluorescence; galR3 body fused to GalR1 C-terminus. inhibition, % at 3 µM. 360,000 tested, 0.44% active;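 active = inhibition above the screen-wide average plus 3 SD, cut at about 13% in these data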;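 also: forskolin and galanin both at EC90 stimulate the cells; cAMP rise reported by CNG channel membrane potential dye signal; 0% = forskolin plus galanin with DMSO and 100% = forskolin alone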
# CHT PAM: allosterically activates the human high affinity choline transporter. Q9GZV3. CHT-expressing cells, membrane potential dye, choline EC20; stronger effect = higher value; LV-AA mutant CHT in HEK293 cells. B-score at 10 µM. 310,000 tested, 0.49% active. AID 488977;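 active = initial fluorescence not abnormally high and integrated response B-score, plate-corrected, over 3 SD above library mean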
# CHT activ conf: human CHT activation, confirmatory screen | shares compounds with CHT PAM | CHT-expressing cells, membrane potential dye fluorescence (FDSS); % of choline EC20–EC90 response window; HEK293 expressing CHT LV-AA mutant; choline added at its EC20 | activation, % at 10 µM | 2,500 tested, 91% active;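 active = primary screen active, with duplicate mean activation above negative control mean plus 3 SD, cut at about 11% in these data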
# HEK293 MP dye: activity in parental HEK293 cells lacking CHT | shares compounds with CHT PAM | membrane potential dye fluorescence (FDSS); measured after EC20 choline addition | ratio readout change at 10 µM, hits read low | 2,500 tested, 62% active;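 active = duplicate-averaged ratio beyond 3 SD from buffer wells, up or down, though filed actives are nearly all decreases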
# The depositor's hits bear a star; i = inactive; . = not tested or not shown. The list is not random: actives were taken first. Their share in the collection is about 2.3%.
SMILES,NR2E3 ag-1,COUP-TFII inh,CHT inh,NR2E3 ag-2,GalR3 antag,CHT PAM,CHT activ conf,HEK293 MP dye
COc1ccc(CC(=O)Nc2cccc(-c3nnc(-c4ccc(C)cc4)o3)c2)cc1OC,-24,-1,i,5,2,i,.,.
O=c1c2c3c(sc2nc2n1CCC2)CCCCC3,-47,-21,i,0,0,i,.,.
O=C(NCCc1ccccc1)c1ccc(Cl)c(S(=O)(=O)N2CCCC2)c1,-41,.,i,1,.,i,.,.
Cc1cc(N2CCN(C(=O)c3ccco3)CC2)c2ccccc2n1,-14,-15,i,0,2,6.9*,39*,-53*
CCCOc1ccc(C2NC(=O)NC2=O)cc1 (stereo not given),-16,8,i,-2,11,i,.,.
CCn1c(O)c(/C=N/N=C2CCCC2)c2ccc(C3=NNC(=O)CC3)cc21,7,-10,i,-2,-1,i,.,.
CN1CCN(S(=O)(=O)c2ccc3c4c(cccc24)C(=O)N3)CC1,-21,-10,i,1,4,10*,84*,-85*
Cc1ccccc1Nc1nc(N)c2ccccc2n1,-71,-15,i,1,-7,6.8*,11*,-44*
COc1cc2c(cc1OC)C(C)=NC1(CCCCC1)C2,-12,25,i,2,-3,9.8*,30*,-44*
O=C(CCCSc1nc2ccccc2[nH]1)NC1CCCCC1,2,0,i,0,-2,i,.,.
O=C(NCc1ccc(F)cc1)c1cc(S(=O)(=O)N2CCCCC2)ccc1Cl,-13,-4,.,0,-1,.,.,.
COc1ccc(CN2C(=O)CCCC2(C)c2nnnn2-c2c(C)cccc2C)cc1OC (stereo not given),.,-12,.,.,.,.,.,.
COc1ccc(-c2nc3cccc(C)n3c2NCC2CCCO2)cc1O (stereo not given),-40,-31,i,0,-2,i,54*,-57*
CN(C)c1cc(O)c(C(=S)Nc2ccccc2)c(N(C)C)c1,-37,-7,i,-3,0,i,.,.
CCn1c2ccccc2c2cc(NC(=O)COC(=O)c3cc(F)cc(F)c3)ccc21,.,-6,.,.,.,.,.,.
COc1ccc(C(=O)NCCN2C(=O)C3C4C=CC(C4)C3C2=O)cc1OC (stereo not given),.,2,.,.,.,.,.,.
O=C(CSc1ccc2nnc(-c3ccccn3)n2n1)N1CCOCC1,-25,5,i,-2,2,i,42*,-36*
CCCCN=C(N)NC(=O)OCc1ccccc1,.,-29,.,.,.,.,.,.
CCC(Sc1nc2cc(OC)c(OC)cc2c(=O)n1Cc1ccc(OC)cc1)C(=O)NCCOC (stereo not given),-14,9,i,-5,-2,6.6*,4,i
O=[N+]([O-])c1cccc(-c2cc3cccc[n+]3cc2-c2cccc([N+](=O)[O-])c2)c1,-6,-12,i,1,-2,14*,77*,-75*
O=C(Nc1ccc(Cl)cc1)O[C@@H]1CC[C@@]23CCCN2C(=O)CCC[C@H]3C1,.,6,.,.,.,.,.,.
COc1ccc2c(c1)CCCN2C(=O)C1CCCN(S(=O)(=O)c2ccc(C)c(C)c2)C1 (stereo not given),.,29,.,.,.,.,.,.
O=C(NCc1ccc2c(c1)OCO2)c1ccc2c(c1)N(Cc1c(F)cccc1Cl)C(=O)CS2,-4,6,i,0,4,i,.,.
Cn1c(-c2ccco2)n[nH]c1=S,-7,3,i,1,1,i,.,.
CN1CCN(c2nc3c(c(=O)[nH]c(=O)n3C)n2CCSc2nnnn2-c2ccccc2)CC1,4,-5,i,-3,-6,8.2*,59*,-68*
CCCCCCNC(=O)C1CSCCS(=O)(=O)N1Cc1ccc(F)cc1 (stereo not given),.,23,.,.,.,.,.,.
Cc1ccc(/C=N/N2CCN(Cc3ccc(C)cc3)CC2)cc1,-2,21,i,6,-5,i,.,.
